Test results published in publication PMC3502708 (Journal of molecular biology, 2012).
Blank lines part the entries; values can stand above or below the compound they belong to.

Experiments:
ING5 PHD finger = settings: ref [13]; cited from earlier work
[1] = target: double PHD fingers of DPF3; settings: read-out: Kd, double PHD fingers of DPF3; ref [31]; cited from earlier work
MORF PHD1/2 fingers [2] = target: T1, MORF PHD1/2 fingers (Homo sapiens, UniProt Q8WYB5); assay: NMR titration; type: binding; settings: for Chemical shift changes / binding of MORF PHD1/2 by NMR (in words): 0.1 mM 15N-labeled PHD1/2, 298K
T1 sequence (Q8WYB5 211-329): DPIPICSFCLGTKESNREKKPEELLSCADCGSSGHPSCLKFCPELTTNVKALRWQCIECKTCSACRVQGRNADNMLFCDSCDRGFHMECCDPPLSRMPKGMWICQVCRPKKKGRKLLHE

MOZ PHD1/2 fingers = MOZ PHD1/2 fingers (Homo sapiens, UniProt Q92794); assay: Tryptophan fluorescence binding, MOZ PHD1/2; settings: as seen in NMR and fluorescence assays
MOZ PHD1/2 fingers, sequence (Q92794 207-318): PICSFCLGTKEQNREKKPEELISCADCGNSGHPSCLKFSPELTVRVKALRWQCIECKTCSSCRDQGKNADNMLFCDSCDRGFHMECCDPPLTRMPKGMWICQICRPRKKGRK

MORF PHD1/2 fingers [3] = target: T1, MORF PHD1/2 fingers; assay: Tryptophan fluorescence binding, MORF PHD1/2; settings: 25 °C, H3un vs acetylated peptides
[4] = system: endogenous H3K14ac / histone H3 in HEK293 cells; type: cell-based; settings: TSA 3 μM, 6 h prior to harvesting, Flag-N-MORF IP
Summary of the method: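 HEK293 cells were seeded at 300,000 per 6 cm dish and lipofection-transfected with Flag-tagged MORF N-terminal constructs (aa 1–352, or aa 1–215 lacking PHD1/2). After about 48 h, cells were lysed in buffer with 150 mM KCl and immunoprecipitated on anti-Flag M2 agarose. Beads were washed extensively and eluted in 50 mM phosphoric acid. Blots were probed with anti-Flag, anti-H3K14ac and anti-H3. Where indicated, TSA (3 μM) was added to the medium 6 h before harvest.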

Binding of MORF PHD1/2 by NMR, short peptide (in words) (MORF PHD1/2 fingers [2]; 1H,15N HSQC titration, 298K, short peptide, amino acids 1–12): Substantial chemical shift changes | Affinity of MOZ PHD1/2 relative to H3K14ac and H3K9ac (MOZ PHD1/2 fingers): two to three fold weaker | Affinity of MORF PHD1/2 relative to H3K9ac and H3K14ac (MORF PHD1/2 fingers [3]): two to three fold weaker
Compound: H3un: peptide corresponding to amino acids 1–12 of unmodified histone H3 (NMR); length for fluorescence not printed
Binding to ING5 PHD finger (in words) (ING5 PHD finger): does not associate with H3un | Kd [1]: 2 µM

Compound: C[C@H](N)C(=O)N[C@@H](CCCNC(=N)N)C(=O)N[C@H](C(=O)N[C@@H](CCCC[N+](C)(C)C)C(=O)N[C@@H](CCC(N)=O)C(=O)N[C@H](C(=O)N[C@@H](C)C(=O)N[C@@H](CCCNC(=N)N)C(=O)N[C@@H](CCCCN)C(=O)N[C@@H](CO)C(=O)N[C@H](C(=O)NCC(=O)O)[C@@H](C)O)[C@@H](C)O)[C@@H](C)O [H3K4me3]
Chemical shift changes / binding of MORF PHD1/2 by NMR (in words) (MORF PHD1/2 fingers [2]; 1H,15N HSQC titration): small changes in the NMR spectra of PHD1/2 | Affinity of MORF PHD1/2 relative to H3un or H3K9ac (MORF PHD1/2 fingers [2]; NMR titration, 298K): three orders of magnitude lower than affinity of this protein toward H3un or H3K9ac

Compound: H4 peptide (residues 1–23): H4 peptide (residues 1–23) [reference compound]
Chemical shift changes / binding of MORF PHD1/2 by NMR (in words) (MORF PHD1/2 fingers [2]; 1H,15N HSQC titration): unable to trigger chemical shift changes in MORF PHD1/2

Compound: CC(/C=C/C(=O)NO)=C\[C@@H](C)C(=O)c1ccc(N(C)C)cc1 [trichostatin A (TSA), trichostatin A, reference compound]
Effect on association of N-MORF with histone H3 [4]: enhanced the association of N-MORF with histone H3

Compound: CC(=O)NCCCC[C@H](N)C(=O)O [acetylated lysine amino acid, reference compound]
Chemical shift changes / binding of MORF PHD1/2 by NMR (in words) (MORF PHD1/2 fingers [2]; 1H,15N HSQC titration): lack of any significant resonance perturbations

Chemical shift changes / binding of MORF PHD1/2 by NMR (in words) (MORF PHD1/2 fingers [2]; 1H,15N HSQC titration): induced similar resonance perturbations
Compound: H3 peptide (amino acids 1–20): longer unmodified H3 peptide (amino acids 1–20)

Chemical shift changes of MORF PHD1/2 with 5-fold excess of peptide (in words) (MORF PHD1/2 fingers [2]; 1H,15N HSQC, 298K, 5-fold excess of H3 (3–10)): no changes in the NMR spectra of PHD1/2
Compound: H3 (3–10): peptide comprising amino acids Thr3-Ser10 but missing Ala1 and Arg2 (TKQTARKS)
